The structures appear in SMILES notation. Calls of active or inactive are those of the source. The calls are words filed in the database; no cut-off is given here. Where only a bound is given, the exact number is not on record here.

Series [1] concerns influenza A virus A/St. Petersburg/34/72 (H3N2). The series is described as follows: Therapeutic index, ratio of CC50 for dog MDCK cells to EC50 for 100 infective dose of influenza A virus A/St. Petersburg/34/72 (H3N2. Format: cell-based. As to conditions: read-out: Ratio CC50/EC50.
For series [2] the test system is unchanged. Nature of the series: Therapeutic index, ratio of CC50 for dog MDCK cells to EC50 for 1 infective dose of influenza A virus A/St. Petersburg/34/72 (H3N2). It is filed as cell-based. As to conditions: read-out: Ratio CC50/EC50.
A short description of series [3]: Cytotoxicity against dog MDCK cells after 48 hrs by MTT assay. Format: cell-based, Canis lupus familiaris. In a few lines: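 MDCK cells were incubated with compound at various concentrations for 48 h. CC50 is the concentration causing 50% reduction of cell viability. Values are means of 2–4 separate experiments.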
A general note: Formazan colour is commonly taken as a measure of viable cells.

Series [4] has as its system Influenza A virus. The series is described as follows: Antiviral activity against 100 infective dose of influenza A virus A/St. Petersburg/34/72 (H3N2) infected in dog MDCK cells assessed as virus-induced cytopathic effect after 48 hrs. It is filed as functional, organism-based. In a few lines: (§1)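 MDCK cells in maintenance medium were infected with 1 infective dose or 100 doses, where 1 dose induced 50 3% cell death under standard conditions. Cells were incubated with compound at various concentrations for 48 h at 37 °C in 5% CO2. CPE was scored against cell and virus controls, and EC50 is the concentration giving 50% inhibition of CPE. Values are means of 2–4 separate experiments.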
(In general: Cytopathic effects are the visible damage that an infection or toxin causes in cultured cells.)

The test system of series [5] is Influenza A virus. Nature of the series: Antiviral activity against 1 infective dose of influenza A virus A/St. Petersburg/34/72 (H3N2) infected in dog MDCK cells assessed as virus-induced cytopathic effect after 48 hrs. Format: functional, organism-based. Put shortly: as §1
The test system of series [6] is H3N2 subtype. Nature of the series: Antiviral activity against Influenza A virus (A/Aichi/2/1968(H3N2))-infected in Balb/c mouse at 0.1 LD50/dose, sc for 5 times measured after 7 to 14 days. Format: functional, organism-based. Put shortly: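 Balb/c mice of both sexes, 10 per group, were infected intranasally with mouse-adapted virus. […] Vehicle controls received the same schedule. Survivors were counted on days 7 and 14.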

In series [7] the test system is Mus musculus. The series is described as follows: Sub-acute toxicity in Balb/c mouse assessed as change in body weight at 300 mg/kg, sc administered for 6 days measured on day 10. It is filed as organism-based. The arrangement: dose 300 mg/kg, route subcutaneous. To be noted: in vivo, 144 h. In a few lines:
(§2)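 Four mice, two of each sex, were given 300 mg/kg SC daily for 6 days. Behaviour and body weight were assessed at day 10.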

Series [8] deals with Mus musculus. Nature of the series: Sub-acute toxicity in Balb/c mouse assessed as behavioural change at 300 mg/kg, sc administered for 6 days measured on day 10. Format: organism-based. Further details: dose 300 mg/kg, route subcutaneous. As to conditions: in vivo, 144 h. In a few lines: as §2
Series [9] concerns Mus musculus. Nature of the series: Sub-acute toxicity in Balb/c mouse assessed as survival at 1000 mg/kg, sc after 10 days. As to conditions: in vivo, 240 h. It is filed as organism-based. Further details: dose 1000 mg/kg, route subcutaneous. Put shortly: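 Four male Balb/c mice each received a single SC dose of 1000 mg/kg in saline/DMSO 4:1. Survival was followed for at least 10 days.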

The test system of series [10] is Influenza A virus. Nature of the series: Antiviral activity against influenza A virus A/St. Petersburg/34/72 (H3N2) infected in dog MDCK cells using chicken erythrocytes by hemadsorption assay. Format: functional, organism-based. In a few lines: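 Hemadsorption of chicken erythrocytes was used alongside the CPE read-out on infected MDCK cells after 48 h compound incubation at 37 °C in 5% CO2. The results of the two assays were averaged.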

In series [11] the test system is H3N2 subtype. The series is described as follows: Antiviral activity against Influenza A virus (A/Aichi/2/1968(H3N2))-infected in Balb/c mouse at </= 100 mg/kg, sc after 7 to 14 days. It is filed as functional, organism-based. Further details: dose 100 mg/kg.
Series [12] is described as follows: Acute toxicity in sc dosed Balb/c mouse after 5 days. Format: organism-based. To be noted: in vivo. In a few lines: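 Male Balb/c mice, four per group, given single SC doses rising from 1000 to 4000 mg/kg in 500 mg/kg steps, in saline/DMSO 4:1 (200 µL total). LD50 was taken as the dose giving 50% mortality, with toxicity estimated in a 5 days test.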

The term CC50 denotes the concentration at which the toxic effect on the cells reaches its halfway point. One may read the EC50 as the concentration needed to bring the measured effect to its halfway point. Consider `CCCC(=O)N(CC(C)/C(=N\c1ccccc1)Nc1ccccc1)c1ccccc1` (racemic), for which the selectivity ratio stood at 2.2 in series [1] and 9 in series [2]. This compound displayed a cytotoxic concentration (CC50) at 48 h in series [3] of 216 µM. Besides, the EC50 in series [4] came out at 98 µM; in [5] it was 24 µM.

Regarding `CC(CN(C(=O)c1ccccc1)c1ccccc1)/C(=N\c1ccccc1)Nc1ccccc1` (racemic), the selectivity ratio in [2] was < 2.85. Further, the CC50 at 48 h in series [3] worked out at 286 µM. The EC50 in series [4] was ≥ 200 µM; in series [5] it was > 100 µM.

As for `CCCCCCCCCCCCCCCCCC(=O)N(CC(C)/C(=N\c1ccccc1)Nc1ccccc1)c1ccccc1` (racemic), the selectivity ratio in series [1] was determined as 17; in [2] it was 80. Moreover, it took 1240 µM to reach half-maximal cytotoxicity in series [3] (CC50 at 48 h). Further, the half-maximal effective concentration (EC50) is 72 µM in series [4] and 15.6 µM in series [5].

Usually LD50 stands for the dose at which mortality reaches 50%. In the case of `CCCCCCCCC(=O)N(CC(C)/C(=N\c1ccccc1)Nc1ccccc1)c1ccccc1.Cl` (racemic), the outcome in [6] and in [10] was Active. Also, the Activity entry in series [7], in series [8] and in [9] was “Non-toxic” throughout. Besides, the values for the selectivity ratio in [1] and in series [2] were 125 and 260, respectively. For the same compound, it took 247 µM to reach half-maximal cytotoxicity in series [3] (CC50 at 48 h). Further, the EC50 amounted to 1.98 µM in series [4] and 0.95 µM in series [5]. Also, the outcome in [11] was inactive. The same compound showed an LD50 at 120 h in series [12] of 3000 mg/kg.

For `CC(N)C12CC3CC(CC(C3)C1)C2` (stereo not drawn) [RIMANTADINE], the selectivity ratio is 32 in series [1] and 256 in [2]. Further, the CC50 at 48 h in [3] came to 1400 µM. In addition, the EC50 in series [4] was 43.5 µM; in series [5] it was 5.45 µM. Further, the outcome in series [11] was Active. In addition, in [12], the LD50 at 120 h was 175 mg/kg.

As for `CC(=O)N(CC(C)/C(=N\c1ccccc1)Nc1ccccc1)c1ccccc1` (racemic), in series [2], the selectivity ratio is 2.25. The compound further came in with a CC50 at 48 h in [3] of 153 µM. The EC50 in [4] was ≥ 200 µM; in [5], 68 µM.

The compound `N=C(N)CCNC(=O)[C@@H]1CC[C@H](N)C1` [(1R,3S)-AMIDINOMYCIN] returned an LD50 at 120 h in series [12] of 10 mg/kg.

Turning to `CCCCCCCCCCC(=O)N(CC(C)/C(=N\c1ccccc1)Nc1ccccc1)c1ccccc1.Cl` (racemic), the outcome in series [6] and in [10] was Active. Besides, the selectivity ratio in series [1] is 128; in series [2] it was 514. Moreover, in series [3], the CC50 at 48 h came to 936 µM. Moreover, the EC50 in series [4] came out at 7.3 µM; in series [5] it was 1.82 µM. Moreover, in [11], the outcome was inactive. Moreover, in [12], the LD50 at 120 h came to 3500 mg/kg.

`CC(CNc1ccccc1)/C(=N\c1ccccc1)Nc1ccccc1` (racemic) had a CC50 at 48 h in [3] of 85 µM. The EC50 in series [4] and in series [5] was ≥ 200 µM each time.

Turning to `CCCCCCCCCCCCC(=O)N(CC(C)/C(=N\c1ccccc1)Nc1ccccc1)c1ccccc1.Cl` (racemic), the outcome in [6] was Active. Also, the results for the selectivity ratio in series [1] and in series [2] were 32 and 128, respectively. This compound also came in with a CC50 at 48 h in series [3] of 890 µM. The EC50 was 27.8 µM in series [4] and 6.95 µM in [5]. Also, the outcome in series [11] was inactive. This compound returned an LD50 at 120 h in series [12] of 4000 mg/kg.

Source of the values: ChEMBL document CHEMBL2390852, “Anti-influenza active and low toxic N-phenyl-substituted β-amidoamidines structurally related to natural antibiotic amidinomycin” (Bioorg Med Chem Lett, 2013).
